Results reported in ChEMBL document CHEMBL1124106, “Synthesis of diethylenetriaminepentaacetic acid conjugated inulin and utility for cellular uptake of liposomes” (J Med Chem, 1988).
Values joined by “and” are separate entries in the source; they are usually repeats but may differ in a detail not shown here. Identical values can stand only once.

Experiments:
Mus musculus [1] = assay: Biodistribution of compound in mice tail after 0.17 hr of intravenous injection; type: ADME, organism-based; conditions: in vivo
Outline: (§1)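 BALB/c mice (about 25 g), n = 4. Free ¹¹¹In- or ⁶⁷Ga-labeled compound (50–100 μL, about 100 000 cpm) was injected into a tail vein. Mice were held in separate cages and killed by cervical dislocation, with blood and cumulative excreta collected. Tissues were rinsed, blotted, weighed and γ-counted, with blood background subtracted (blood volume 8.0%). Values are % injected dose ± SD.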

Mus musculus [2] = assay: Biodistribution in mice fat, after 1 hr of intravenous administration of 1-2 ug ofcompound (entrapped in bovine brain sphingomyelin/ cholesterol multilamellar vehicles); type: ADME, organism-based; conditions: in vivo
Outline: (§2)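 BALB/c mice (about 25 g), 3–5 per group, given 50–100 μL tail-vein injection of 111In-labeled conjugate entrapped in SM/CH (2:1 mol/mol) multilamellar vesicles, approx. 100 000 cpm; dose 1–2 μg phospholipid/g body weight. Killed by cervical dislocation at set times; blood, cumulative excretion and rinsed, blotted, weighed tissues γ-counted, blood background subtracted. Result is % injected dose ± SD.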

Mus musculus [3] = assay: Biodistribution of compound in mice liver after 1 hr of intravenous injection; type: ADME, organism-based; conditions: in vivo; outline: as §1
Mus musculus [4] = assay: Biodistribution of compound in mice tail after 1 hr of intravenous injection; type: ADME, organism-based; conditions: in vivo; outline: as §1
Mus musculus [5] = assay: Biodistribution in mice carcass, after 24 hr of intravenous administration of 1-2 ug ofcompound (entrapped in bovine brain sphingomyelin/ cholesterol multilamellar vehicles); type: ADME, organism-based; conditions: in vivo; outline: as §2
Mus musculus [6] = assay: Biodistribution of compound in mice kidneys after 21 hr of intravenous injection; type: ADME, organism-based, Kidney; conditions: in vivo; outline: as §1
Mus musculus [7] = assay: Biodistribution in mice blood, after 24 hr of intravenous administration of 1-2 ug of compound (entrapped in bovine brain sphingomyelin/ cholesterol multilamellar vehicles); type: ADME, organism-based; conditions: in vivo; outline: as §2
[8] = Biodistribution in mice excretion, after 48 hr of intravenous administration of 1-2 ug of compound (entrapped in bovine brain sphingomyelin/ cholesterol multilamellar vehicles) at; type: ADME, organism-based; conditions: mouse, excretion (excreta, not specified further), read-out: ID; outline: as §2
Mus musculus [9] = assay: Biodistribution of compound in mice skin after 0.17 hr of intravenous injection; type: ADME, organism-based, Zone of skin; conditions: in vivo; outline: as §1
Mus musculus [10] = assay: Biodistribution in mice blood, after 48 hr of intravenous administration of 1-2 ug of compound (entrapped in bovine brain sphingomyelin/ cholesterol multilamellar vehicles); type: ADME, organism-based; conditions: in vivo; outline: as §2
Mus musculus [11] = assay: Biodistribution in mice carcass, after 1 hr of intravenous administration of 1-2 ug ofcompound (entrapped in bovine brain sphingomyelin/ cholesterol multilamellar vehicles); type: ADME, organism-based; conditions: in vivo; outline: as §2
Mus musculus [12] = assay: (§3) Biodistribution of compound in mice excretion after 0.17 hr of intravenous injection; type: ADME, organism-based; conditions: in vivo, 0.17 h; outline: as §1
[13] = as §3; type: ADME, organism-based; conditions: mouse, excretion (excreta, not specified further), read-out: ID; outline: as §1
Mus musculus [14] = assay: Biodistribution of compound in mice tail after 21 hr of intravenous injection; type: ADME, organism-based; conditions: in vivo; outline: as §1
Mus musculus [15] = assay: Biodistribution in mice spleen, after 12 hr of intravenous administration of 1-2 ug of compound (entrapped in bovine brain sphingomyelin/ cholesterol multilamellar vehicles); type: ADME, organism-based; conditions: in vivo; outline: as §2
Mus musculus [16] = assay: Biodistribution in mice intestine, after 12 hr of intravenous administration of 1-2 ug of compound (entrapped in bovine brain sphingomyelin/ cholesterol multilamellar vehicles); type: ADME, organism-based; conditions: in vivo; outline: as §2
Mus musculus [17] = assay: Biodistribution of compound in mice intestine after 0.17 hr of intravenous injection; type: ADME, organism-based; conditions: in vivo; outline: as §1
Mus musculus [18] = assay: Biodistribution in mice kidneys, after 24 hr of intravenous administration of 1-2 ug of compound (entrapped in bovine brain sphingomyelin/ cholesterol multilamellar vehicles); type: ADME, organism-based, Kidney; conditions: in vivo; outline: as §2
Mus musculus [19] = assay: Biodistribution in mice lung, after 1 hr of intravenous administration of 1-2 ug of compound (entrapped in bovine brain sphingomyelin/ cholesterol multilamellar vehicles); type: ADME, organism-based; conditions: in vivo; outline: as §2
Mus musculus [20] = assay: Biodistribution in mice kidneys, after 12 hr of intravenous administration of 1-2 ug of compound (entrapped in bovine brain sphingomyelin/ cholesterol multilamellar vehicles); type: ADME, organism-based, Kidney; conditions: in vivo; outline: as §2
[21] = Biodistribution in mice excretion, after 12 hr of intravenous administration of 1-2 ug of compound (entrapped in bovine brain sphingomyelin/ cholesterol multilamellar vehicles); type: ADME, organism-based; conditions: mouse, excretion (excreta, not specified further), read-out: ID; outline: as §2
Mus musculus [22] = assay: Biodistribution in mice heart, after 12 hr of intravenous administration of compound (entrapped in bovine brain sphingomyelin/ cholesterol multilamellar vehicles); type: ADME, organism-based; conditions: in vivo; outline: as §2
Mus musculus [23] = assay: Biodistribution of compound in mice carcass after 21 hr of intravenous injection; type: ADME, organism-based; conditions: in vivo; outline: as §1
Mus musculus [24] = assay: Biodistribution in mice stomach, after 48 hr of intravenous administration of 1-2 ug of compound (entrapped in bovine brain sphingomyelin/ cholesterol multilamellar vehicles); type: ADME, organism-based; conditions: in vivo
Outline: (§4)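 BALB/c mice (about 25 g), groups of 2–5. Compound ¹¹¹In-loaded into SM/CH (2:1, mol/mol) multilamellar vesicles, given as a single tail-vein injection. Lipid dose was 1–2 μg phospholipid/g body weight, in 50–100 μL carrying about 100 000 cpm. Mice were killed by cervical dislocation. Organs were rinsed, blotted, weighed and γ-counted, with blood background subtracted. Values are % injected dose ± SD.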

Mus musculus [25] = assay: Biodistribution of compound in mice blood after 0.17 hr of intravenous injection; type: ADME, organism-based; conditions: in vivo; outline: as §1
Mus musculus [26] = assay: Biodistribution in mice liver, after 1 hr of intravenous administration of 1-2 ug of compound (entrapped in bovine brain sphingomyelin/ cholesterol multilamellar vehicles); type: ADME, organism-based; conditions: in vivo; outline: as §2
Mus musculus [27] = assay: Biodistribution in mice carcass, after 12 hr of intravenous administration of 1-2 ug of compound (entrapped in bovine brain sphingomyelin/ cholesterol multilamellar vehicles); type: ADME, organism-based; conditions: in vivo; outline: as §2
Mus musculus [28] = assay: Biodistribution in mice kidneys, after 48 hr of intravenous administration of 1-2 ug of compound (entrapped in bovine brain sphingomyelin/ cholesterol multilamellar vehicles); type: ADME, organism-based, Kidney; conditions: in vivo; outline: as §2
Mus musculus [29] = assay: Biodistribution in mice kidneys, after 1 hr of intravenous administration of 1-2 ug of compound (entrapped in bovine brain sphingomyelin/ cholesterol multilamellar vehicles); conditions: in vivo
Mus musculus [30] = assay: Biodistribution of compound in mice spleen after 1 hr of intravenous injection; type: ADME, organism-based; conditions: in vivo; outline: as §1
Mus musculus [31] = assay: Biodistribution in mice leg muscle, after 24 hr of intravenous administration of 1-2 ug of compound (entrapped in bovine brain sphingomyelin/ cholesterol multilamellar vehicles); type: ADME, organism-based, Muscle tissue; conditions: in vivo; outline: as §2
Mus musculus [32] = assay: Biodistribution in mice spleen, after 24 hr of intravenous administration of 1-2 ug of compound (entrapped in bovine brain sphingomyelin/ cholesterol multilamellar vehicles); type: ADME, organism-based; conditions: in vivo; outline: as §2
Mus musculus [33] = assay: Biodistribution in mice lung, after 48 hr of intravenous administration of 1-2 ug of compound (entrapped in bovine brain sphingomyelin/ cholesterol multilamellar vehicles); type: ADME, organism-based; conditions: in vivo; outline: as §2
Mus musculus [34] = assay: Biodistribution in mice liver, after 12 hr of intravenous administration of 1-2 ug of compound (entrapped in bovine brain sphingomyelin/ cholesterol multilamellar vehicles); type: ADME, organism-based; conditions: in vivo; outline: as §2
Mus musculus [35] = assay: Biodistribution in mice liver, after 48 hr of intravenous administration of 1-2 ug ofcompound (entrapped in bovine brain sphingomyelin/ cholesterol multilamellar vehicles); type: ADME, organism-based; conditions: in vivo; outline: as §2
Mus musculus [36] = assay: Biodistribution in mice lung, after 12 hr of intravenous administration of 1-2 ug ofcompound (entrapped in bovine brain sphingomyelin/ cholesterol multilamellar vehicles); type: ADME, organism-based; conditions: in vivo; outline: as §2
Mus musculus [37] = assay: Biodistribution of compound in mice skin after 1 hr of intravenous injection; type: ADME, organism-based, Zone of skin; conditions: in vivo; outline: as §1
Mus musculus [38] = assay: Biodistribution of compound in mice blood after 21 hr of intravenous injection; type: ADME, organism-based; conditions: in vivo; outline: as §1
Mus musculus [39] = assay: Biodistribution in mice stomach, after 12 hr of intravenous administration of 1-2 ug of compound (entrapped in bovine brain sphingomyelin/ cholesterol multilamellar vehicles); type: ADME, organism-based; conditions: in vivo; outline: as §4

ID (Mus musculus [1]): 3.8% and 3.7% | ID (Mus musculus [2]): 0.3% | ID (Mus musculus [3]): 0.3% and 1.4% | ID (Mus musculus [4]): 2% | ID (Mus musculus [5]): 2.1% | ID (Mus musculus [6]): 0.8% and 0.9% | ID (Mus musculus [7]): 0.4% | dose excreted at 48 h [8]: 0% | ID (Mus musculus [9]): 15.6% and 15.1% | ID (Mus musculus [10]): 0.4% | ID (Mus musculus [11]): 4% | ID (Mus musculus [12]): 3.2% | dose excreted at 0.17 h [13]: 3.6% | ID (Mus musculus [14]): 2.1% and 2.3% | ID (Mus musculus [15]): 4% | ID (Mus musculus [16]): 1% | ID (Mus musculus [17]): 2.2% and 2.4% | ID (Mus musculus [18]): 0.5% | ID (Mus musculus [19]): 0.4% | ID (Mus musculus [20]): 0.4% | dose excreted at 12 h [21]: 0% | ID (Mus musculus [22]): 0% | ID (Mus musculus [23]): 0.8% and 3% | ID (Mus musculus [24]): 0% | ID (Mus musculus [25]): 21.1% and 20.9% | ID (Mus musculus [26]): 55.1% | ID (Mus musculus [27]): 2% | ID (Mus musculus [28]): 0.4% | ID (Mus musculus [29]): 0.5% | ID (Mus musculus [30]): 0.1% and 0% | ID (Mus musculus [31]): 0.2% | ID (Mus musculus [32]): 1.9% | ID (Mus musculus [33]): 0.2% | ID (Mus musculus [34]): 73.6% | ID (Mus musculus [35]): 62.4% | ID (Mus musculus [36]): 0.1% | ID (Mus musculus [37]): 5.8% and 7.7% | ID (Mus musculus [38]): 1% and 0.7% | ID (Mus musculus [39]): 0.2%
SMILES: NCCNC(=O)CN(CCN(CCN(CC(=O)O)CC(=O)O)CC(=O)O)CC(=O)O
